Source: PMC7511286 (European Journal of Drug Metabolism and Pharmacokinetics, 2020)

Assay: MAD study: safety and tolerability
Format: in vivo, human
Conditions: for TEAE Hemoglobinuria: subjects having the event: based solely on a positive dip stick test
In short: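 Healthy males aged 18–55 took oral tablets. Treatment-emergent AEs were recorded by clinical evaluation. Vital signs (blood pressure, pulse), 12-lead and Holter ECG, physical examination, and urine and plasma laboratory tests were also assessed. AEs of special interest were hematuria and retroperitoneal colicky pain with suspected or confirmed nephrolithiasis. Subjects were hospitalized around dosing.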

COc1cccc(-c2ccc(NC(=O)C3=C(C(=O)O)CCC3)c(F)c2)c1 [IMU-838, vidofludimus calcium]
TEAEs Total: subjects having the event (30 mg, n = 12): 9 (75.0) N (%) | TEAE Hemoglobinuria: subjects having the event (30 mg, n = 12): 1 (8.3) N (%) | number of drug-related TEAEs (40 mg once daily): 8 | TEAE Arthropod bite: number of events (40 mg, n = 12): 1 | TEAE Arthropod bite: subjects having the event (40 mg, n = 12): 1 (8.3) N (%) | TEAE Blood creatinine kinase increased: number of events (40 mg, n = 12): 1 | TEAE Blood creatinine kinase increased: subjects having the event (40 mg, n = 12): 1 (8.3) N (%) | TEAE Fatigue: subjects having the event (40 mg, n = 12): 3 (25.0) N (%) | TEAE Flatulence: subjects having the event (40 mg, n = 12): 1 (8.3) N (%) | TEAE Headache: subjects having the event (40 mg, n = 12): 1 (8.3) N (%) | TEAE Listless: subjects having the event (40 mg, n = 12): 1 (8.3) N (%) | TEAE Sneezing: subjects having the event (40 mg, n = 12): 1 (8.3) N (%) | TEAEs Gastrointestinal disorders Total: number of events (40 mg, n = 12): 1 | TEAEs Gastrointestinal disorders Total: subjects having the event (40 mg, n = 12): 1 (8.3) N (%) | TEAEs General disorders and administration site conditions Total: number of events (40 mg, n = 12): 3 | TEAEs General disorders and administration site conditions Total: subjects having the event (40 mg, n = 12): 3 (25.0) N (%) | TEAEs Injury, poisoning and procedural complications total: number of events (40 mg, n = 12): 1 | TEAEs Investigations Total: number of events (40 mg, n = 12): 1 | TEAEs Investigations Total: subjects having the event (40 mg, n = 12): 1 (8.3) N (%) | TEAEs Nervous system disorders Total: number of events (40 mg, n = 12): 2 | TEAEs Nervous system disorders Total: subjects having the event (40 mg, n = 12): 1 (8.3) N (%) | TEAEs Psychiatric disorders Total: number of events (40 mg, n = 12): 1 | TEAEs Psychiatric disorders Total: subjects having the event (40 mg, n = 12): 1 (8.3) N (%) | TEAEs Renal and urinary disorders Total: number of events (40 mg, n = 12): 2 | TEAEs Renal and urinary disorders Total: subjects having the event (40 mg, n = 12): 2 (16.7) N (%) | TEAEs Respiratory, thoracic and mediastinal disorders Total: number of events (40 mg, n = 12): 1 | TEAEs Total: number of events (40 mg, n = 12): 12 | TEAEs Total: subjects having the event (40 mg, n = 12): 6 (50.0) N (%) | TEAE Hemoglobinuria: subjects having the event (40 mg, n = 12): 2 (16.7) N (%) | number of drug-related TEAEs (50 mg once daily): 16 | TEAE Abdominal pain upper: number of events (50 mg, n = 16): 2 | TEAE Abdominal pain upper: subjects having the event (50 mg, n = 16): 1 (6.3) N (%) | TEAE Dyspepsia: subjects having the event (50 mg, n = 16): 1 (6.3) N (%) | TEAE Dysuria: subjects having the event (50 mg, n = 16): 1 (6.3) N (%) | TEAE Epistaxis: subjects having the event (50 mg, n = 16): 1 (6.3) N (%) | TEAE Flank pain: number of events (50 mg, n = 16): 1 | TEAE Flank pain: subjects having the event (50 mg, n = 16): 1 (6.3) N (%) | TEAE Headache: subjects having the event (50 mg, n = 16): 3 (18.8) N (%) | TEAE Hematuria: subjects having the event (50 mg, n = 16): 1 (6.3) N (%) | TEAE Lipase increased: number of events (50 mg, n = 16): 1 | TEAE Lipase increased: subjects having the event (50 mg, n = 16): 1 (6.3) N (%) | TEAE Nasopharyngitis: subjects having the event (50 mg, n = 16): 4 (25.0) N (%) | TEAE Tenderness: subjects having the event (50 mg, n = 16): 1 (6.3) N (%) | TEAEs Gastrointestinal disorders Total: number of events (50 mg, n = 16): 3 | TEAEs Gastrointestinal disorders Total: subjects having the event (50 mg, n = 16): 2 (12.5) N (%) | TEAEs General disorders and administration site conditions Total: number of events (50 mg, n = 16): 1 | TEAEs General disorders and administration site conditions Total: subjects having the event (50 mg, n = 16): 1 (6.3) N (%) | TEAEs Infections and infestations Total: number of events (50 mg, n = 16): 4 | TEAEs Infections and infestations Total: subjects having the event (50 mg, n = 16): 4 (25.0) N (%) | TEAEs Investigations Total: number of events (50 mg, n = 16): 1 | TEAEs Investigations Total: subjects having the event (50 mg, n = 16): 1 (6.3) N (%) | TEAEs Musculoskeletal and connective tissue disorders Total: number of events (50 mg, n = 16): 1 | TEAEs Musculoskeletal and connective tissue disorders Total: subjects having the event (50 mg, n = 16): 1 (6.3) N (%) | TEAEs Nervous system disorders Total: number of events (50 mg, n = 16): 3 | TEAEs Nervous system disorders Total: subjects having the event (50 mg, n = 16): 3 (18.8) N (%) | TEAEs Renal and urinary disorders Total: number of events (50 mg, n = 16): 8 | TEAEs Renal and urinary disorders Total: subjects having the event (50 mg, n = 16): 6 (37.5) N (%) | TEAEs Respiratory, thoracic and mediastinal disorders Total: number of events (50 mg, n = 16): 1 | TEAEs Total: number of events (50 mg, n = 16): 22 | TEAEs Total: subjects having the event (50 mg, n = 16): 10 (62.5) N (%) | TEAE Hemoglobinuria: subjects having the event (50 mg, n = 16): 5 (31.3) N (%) | tolerability (30–50 mg once daily over 14 consecutive days): well tolerated | deaths or serious AEs (single and multiple doses (SAD and MAD)): no deaths or serious AEs | overall number of drug-related TEAEs (whole MAD study, 52 subjects including placebo): 53 | overall number of TEAEs (whole MAD study, 52 subjects including placebo, mild or moderate intensity): 79
